This is an account of results in ChEMBL document CHEMBL4130374, “Discovery of 9H-purins as potential tubulin polymerization inhibitors: Synthesis, biological evaluation and structure-activity relationships” (Eur J Med Chem, 2017).

A word on the inhibition: it is how much of the control response was suppressed. Higher therefore signals strong suppression. The GI50 is the concentration giving 50% growth inhibition. The low end stands for greater sensitivity of the cells, the high end for lower sensitivity of the cells.

The first test concerns Tubulin (Sus scrofa). The test can be described thus: Inhibition of pig brain tubulin polymerization at 10 uM by spectrophotometry relative to control.
Settings: not given
In turn, `COc1ccc(N(C)c2nc(Cl)nc3c2ncn3Cc2ccc(OC)c(OC)c2)cc1` had an inhibition of 25%.
Take `COc1ccc(Cn2cnc3c(Cl)nc(Cl)nc32)cc1OC`: the inhibition was 22%.
`COc1ccc(N(C)c2nc(Cl)nc3c2ncn3Cc2cc(OC)c(OC)c(OC)c2)cc1` displayed an inhibition of 12%.
For `COc1cc(Cn2cnc3c(Cl)nc(Cl)nc32)cc(OC)c1OC`, the inhibition is 13%.
`COc1ccc(Cn2cnc3c(Cl)nc(Cl)nc32)cc1` returned an inhibition of 25%.

The next test deals with SH-SY5Y. The test can be described thus: Antiproliferative activity against human SH-SY5Y cells after 48 hrs by MTT assay. It is filed as functional.
Settings: not given
A digest of the protocol:
(§1)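 Log-phase cells, harvested by trypsinization, seeded 24 h, then exposed to a range of compound concentrations for 48 h. Culture in RPMI 1640 with 4% FBS, penicillin/streptomycin, 37°C, 5% CO2. DMSO below 1% final; 5-Fu as positive control. Readout is MTT (0.5 mg/mL, 4 h), formazan dissolved in DMSO, absorbance at 570 nm. GI50 = 50% growth inhibition versus untreated cells; means ± SD of at least two independent experiments.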
`COc1ccc(N(C)c2ncnc3[nH]cnc23)cc1` showed a GI50 above 100 µM.
Consider `COc1ccc(N(C)c2nc(Cl)nc3c2ncn3Cc2ccc(OC)c(OC)c2)cc1`, for which the GI50 was found to be 7.3 µM.
Compound `COc1ccc(Cn2cnc3c(Cl)nc(Cl)nc32)cc1OC` had a GI50 of 5.5 µM.
The same measure, in the same setting: under `COc1ccc(N(C)c2nc(Cl)nc3c2ncn3Cc2cc(OC)c(OC)c(OC)c2)cc1` stands 3 µM; under `COc1cc(Cn2cnc3c(Cl)nc(Cl)nc32)cc(OC)c1OC`, 9.6 µM; under `COc1ccc(Cn2cnc3c(Cl)nc(Cl)nc32)cc1`, 7.7 µM.

The next test concerns AGS. In words: Antiproliferative activity against human AGS cells after 48 hrs by MTT assay. In kind it is functional.
Settings: not given
A digest of the protocol: as §1
`COc1ccc(N(C)c2ncnc3[nH]cnc23)cc1`: the GI50 was above 100 µM.
Same read-out and setting: the value for `COc1ccc(N(C)c2nc(Cl)nc3c2ncn3Cc2ccc(OC)c(OC)c2)cc1` was 56 µM.
On the same count and under the same terms, under `COc1ccc(Cn2cnc3c(Cl)nc(Cl)nc32)cc1OC` stands 11 µM.
On the same count and under the same terms, under `COc1ccc(N(C)c2nc(Cl)nc3c2ncn3Cc2cc(OC)c(OC)c(OC)c2)cc1` stands 85 µM; under `COc1cc(Cn2cnc3c(Cl)nc(Cl)nc32)cc(OC)c1OC`, 9.4 µM.
`COc1ccc(Cn2cnc3c(Cl)nc(Cl)nc32)cc1` registered a GI50 of 19 µM.

In the next test the test system is K562. In words: Antiproliferative activity against human K562 cells after 48 hrs by MTT assay. In kind it is functional. The note with it: K562, 48 h. A digest of the protocol: as §1
Consider `COc1ccc(N(C)c2ncnc3[nH]cnc23)cc1`, for which the GI50 is above 100 µM.
Take `COc1ccc(N(C)c2nc(Cl)nc3c2ncn3Cc2ccc(OC)c(OC)c2)cc1`: the GI50 came to 27 µM.
`COc1ccc(Cn2cnc3c(Cl)nc(Cl)nc32)cc1OC` displayed a GI50 of 7 µM.
On the same count and under the same terms, the value for `COc1ccc(N(C)c2nc(Cl)nc3c2ncn3Cc2cc(OC)c(OC)c(OC)c2)cc1` was 41 µM; that for `COc1cc(Cn2cnc3c(Cl)nc(Cl)nc32)cc(OC)c1OC` was 4.3 µM; that for `COc1ccc(Cn2cnc3c(Cl)nc(Cl)nc32)cc1` was 36 µM.
